{
  "source": "the RNAGym collection of RNA variant scans (doi:10.1126/science.aae0568)",
  "parents": {"B1": {"name": "tRNA (parent)", "chain": "GUUCCGUUGGCGUAAUGGUAACGCGUCUCCCUCCUAAGGAGAAGACUGCGGGUUCGAGUCCCGUACGGAACG"}},
  "note": "This sample holds only a part of the variants without activity.",
  "data": [
    {"variants_of": "B1", "assay": "yeast fitness relative to wild type (ratio to wild type); higher = fitter; tRNA-Arg(CCU), competitive growth, 37 C, YPD", "summary_of_the_method": "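A pool of Saccharomyces cerevisiae strains, each with a tRNA-Arg(CCU) gene variant at the native genomic locus, was competed in YPD at 37°C for 24 hours across six parallel replicates. The variants had been chemically synthesised at a 3% per-site mutation rate over 69 sites, and gene amplicons before and after competition were read by 100-nucleotide paired-end sequencing. Darwinian fitness relative to wild type rested on changes in genotype frequencies. Genotypes required ≥ 100 starting reads, and estimates < 0.5 were set to 0.5.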", "values": [
      {"variant": "A21U A40C A42U A43G C49U G50C C66U", "yeast fitness": "≤ 0.5"},
      {"variant": "C22A C60A C61G", "yeast fitness": 0.565},
      {"variant": "A21U C30G G48A", "yeast fitness": "≤ 0.5"},
      {"variant": "C22A U47A A70G", "yeast fitness": 0.577},
      {"variant": "A21U G63A", "yeast fitness": 0.856},
      {"variant": "C22A C66G", "yeast fitness": 0.714},
      {"variant": "C22A A45C U47C U54G", "yeast fitness": "≤ 0.5"},
      {"variant": "A21U U32C A36G A37U", "yeast fitness": "≤ 0.5"},
      {"variant": "C22G C24U G50C", "yeast fitness": "≤ 0.5"},
      {"variant": "C22A C27U G56A A57C", "yeast fitness": "≤ 0.5"},
      {"variant": "C22A C29U", "yeast fitness": 0.621},
      {"variant": "C22A C29A", "yeast fitness": 0.636},
      {"variant": "A21U U32C C49U A57C", "yeast fitness": 0.595},
      {"variant": "A21U C29A U35A A43U C62U G68C", "yeast fitness": "≤ 0.5"},
      {"variant": "C22A G25A G44A", "yeast fitness": 0.65},
      {"variant": "A21U C31A G39C C62G", "yeast fitness": "≤ 0.5"},
      {"variant": "A21U G23A C49A", "yeast fitness": "≤ 0.5"},
      {"variant": "A21U G52A G58A", "yeast fitness": "≤ 0.5"},
      {"variant": "C22A C29A U54G", "yeast fitness": "≤ 0.5"},
      {"variant": "C22A C55A A57U", "yeast fitness": "≤ 0.5"},
      {"variant": "C22G C24G C27A C60G", "yeast fitness": 0.521},
      {"variant": "C22A C33A G39C", "yeast fitness": "≤ 0.5"},
      {"variant": "A21U C55G C60A C61G C66G", "yeast fitness": "≤ 0.5"},
      {"variant": "C22G A37U A43U", "yeast fitness": 0.502},
      {"variant": "A21U C60U G67U", "yeast fitness": "≤ 0.5"},
      {"variant": "A21U A42G C49U", "yeast fitness": "≤ 0.5"},
      {"variant": "C22A A36G G41A", "yeast fitness": 0.548},
      {"variant": "A21U G25C A37G A43G A65G", "yeast fitness": "≤ 0.5"},
      {"variant": "C22A U53G G56C G67C", "yeast fitness": "≤ 0.5"},
      {"variant": "A21U U59A", "yeast fitness": 0.587},
      {"variant": "A21U C30U A42C C55U", "yeast fitness": "≤ 0.5"},
      {"variant": "A21U C30U A36G G44A", "yeast fitness": "≤ 0.5"},
      {"variant": "A21U A45U G50C U64G", "yeast fitness": "≤ 0.5"},
      {"variant": "A21U C31G A42G U53A G68A", "yeast fitness": "≤ 0.5"},
      {"variant": "C22G A43C C55G", "yeast fitness": 0.577},
      {"variant": "A21U C22U C66U A69U", "yeast fitness": "≤ 0.5"},
      {"variant": "A21U C27U G44A", "yeast fitness": "≤ 0.5"},
      {"variant": "C22G A43C C46A C61G A70C", "yeast fitness": "≤ 0.5"},
      {"variant": "C22A G63A", "yeast fitness": 0.983},
      {"variant": "A21U C55A A65C", "yeast fitness": "≤ 0.5"},
      {"variant": "C22A U59C", "yeast fitness": 0.814},
      {"variant": "A21U C24U A37C", "yeast fitness": 0.683},
      {"variant": "C22G A42C A70U", "yeast fitness": 0.671},
      {"variant": "A21U C49U", "yeast fitness": 0.781},
      {"variant": "A21U C22U G48C A65G", "yeast fitness": "≤ 0.5"},
      {"variant": "A21U A43G G44C", "yeast fitness": "≤ 0.5"},
      {"variant": "A21U C24G C62G C66U", "yeast fitness": "≤ 0.5"},
      {"variant": "C22A C31G G68A", "yeast fitness": "≤ 0.5"},
      {"variant": "C22A U28C A42G U47A", "yeast fitness": 0.64},
      {"variant": "C22A U35A", "yeast fitness": 0.603},
      {"variant": "C22A G51C A69U", "yeast fitness": 0.74},
      {"variant": "A21U C33G C55U", "yeast fitness": "≤ 0.5"},
      {"variant": "C22A U28G C31G A42U C61U", "yeast fitness": "≤ 0.5"},
      {"variant": "C22A G23C A42G", "yeast fitness": "≤ 0.5"},
      {"variant": "C22A C24G A45C", "yeast fitness": 0.564},
      {"variant": "A21U G25A C62A", "yeast fitness": "≤ 0.5"},
      {"variant": "C22G C24U A37C", "yeast fitness": "≤ 0.5"},
      {"variant": "C22A A69C", "yeast fitness": 0.874},
      {"variant": "C22A C46U", "yeast fitness": 1.1},
      {"variant": "A21U A45U", "yeast fitness": 0.676},
      {"variant": "C22A C24G A36C C66U", "yeast fitness": 0.692},
      {"variant": "C22A C30G C34G", "yeast fitness": "≤ 0.5"},
      {"variant": "A21U U26A C27G C30G A36U G38C C46U C49G A65U", "yeast fitness": "≤ 0.5"},
      {"variant": "C22A C60G", "yeast fitness": 0.57},
      {"variant": "C22A C60U", "yeast fitness": 0.682},
      {"variant": "C22A U28G G58C", "yeast fitness": "≤ 0.5"},
      {"variant": "C22A C34G A36G G48C", "yeast fitness": "≤ 0.5"},
      {"variant": "C22G C27G C31G A69U", "yeast fitness": 0.554},
      {"variant": "C22A A36G A42G", "yeast fitness": "≤ 0.5"},
      {"variant": "A21U A57U C60A G68C", "yeast fitness": "≤ 0.5"},
      {"variant": "C22G A36C", "yeast fitness": 0.585},
      {"variant": "C22A C30U C31G", "yeast fitness": 0.551},
      {"variant": "A21U G56C G63A U64C G67C A69U", "yeast fitness": "≤ 0.5"},
      {"variant": "A21U G67A", "yeast fitness": 0.818},
      {"variant": "C22A C30U U35C", "yeast fitness": "≤ 0.5"},
      {"variant": "C22A C24G A36G G39C C55U C66U", "yeast fitness": 0.513},
      {"variant": "C22G A69G", "yeast fitness": 0.952},
      {"variant": "A21U A40G A57U C60G G68C", "yeast fitness": "≤ 0.5"},
      {"variant": "A21U C46U C49U U54A", "yeast fitness": "≤ 0.5"},
      {"variant": "C22A U47A C66A", "yeast fitness": "≤ 0.5"},
      {"variant": "A21U U32G G48C G68C", "yeast fitness": "≤ 0.5"},
      {"variant": "C22G A45G C46U", "yeast fitness": 0.644},
      {"variant": "A21U G23C A36U", "yeast fitness": "≤ 0.5"}
    ]}
  ]
}
